Measured values from ChEMBL document CHEMBL5705905, “Pharmacological targeting of kinases MST1 and MST2 augments tissue repair and regeneration” (Sci Transl Med, 2016).
Active and inactive are the calls of the source. The rule behind the calls is not given here.

Columns and labels:
[1] = system: Tyrosine-protein kinase ABL1 (Homo sapiens), P00519 [Q252H]; test: Inhibition of phosphorylated ABL1 Q252H mutant (unknown origin) assessed as remaining activity at 1 uM by Kinome scan method relative to control
[2] = biological target: Tyrosine-protein kinase BTK (Homo sapiens) (UniProt Q06187); test: Inhibition of BTK (unknown origin) assessed as remaining activity at 1 uM by Kinome scan method relative to control
Chain of Tyrosine-protein kinase BTK (Homo sapiens) (Q06187 whole entry): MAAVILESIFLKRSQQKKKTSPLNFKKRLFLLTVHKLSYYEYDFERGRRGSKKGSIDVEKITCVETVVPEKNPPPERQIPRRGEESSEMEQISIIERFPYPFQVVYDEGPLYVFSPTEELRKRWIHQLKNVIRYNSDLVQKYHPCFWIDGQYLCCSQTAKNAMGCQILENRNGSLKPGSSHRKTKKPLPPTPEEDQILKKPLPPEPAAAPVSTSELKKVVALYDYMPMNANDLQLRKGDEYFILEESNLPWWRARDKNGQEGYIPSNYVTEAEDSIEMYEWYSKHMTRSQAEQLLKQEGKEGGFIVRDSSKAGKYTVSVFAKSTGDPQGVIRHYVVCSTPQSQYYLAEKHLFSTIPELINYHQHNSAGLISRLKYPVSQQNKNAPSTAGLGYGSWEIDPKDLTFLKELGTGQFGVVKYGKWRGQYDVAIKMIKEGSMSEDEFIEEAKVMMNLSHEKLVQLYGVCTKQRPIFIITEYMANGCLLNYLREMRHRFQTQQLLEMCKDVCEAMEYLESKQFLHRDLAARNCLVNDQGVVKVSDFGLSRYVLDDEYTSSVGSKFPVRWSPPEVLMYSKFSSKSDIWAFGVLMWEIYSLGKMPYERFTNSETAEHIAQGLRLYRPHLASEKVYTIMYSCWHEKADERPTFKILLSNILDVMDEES
Method in brief: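 Active-site-dependent competition-binding (KINOMEscan) panel of 468 kinases, test compound at 1 μM (from a 10 mM DMSO stock). Read-out is ctrl% = (test signal − positive control signal)/(negative control signal − positive control signal) × 100. DMSO is the negative control (100%) and a control compound is the positive control (0%). Lower ctrl% means tighter binding.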

[3] = biological target: Cyclin-dependent kinase 11B (Homo sapiens) (UniProt P21127); test: Inhibition of CDC2L1 (unknown origin) assessed as remaining activity at 1 uM by Kinome scan method relative to control
Method in brief: (§1)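 Active-site-dependent competition-binding profiling (KINOMEscan) at 1 μM against a 468-kinase panel; compound supplied from a 10 mM DMSO stock. Read-out is ctrl% = (test signal − positive control signal)/(negative control signal − positive control signal) × 100. DMSO is the negative control (100%) and a control compound the positive control (0%). Lower ctrl% means tighter binding.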

[4] = biological target: Cyclin-dependent kinase 11A (Homo sapiens) (UniProt Q9UQ88); test: Inhibition of CDC2L2 (unknown origin) assessed as remaining activity at 1 uM by Kinome scan method relative to control; method in brief: as §1
[5] = biological target: Cyclin-dependent kinase 3 (Homo sapiens) (UniProt Q00526); test: Inhibition of CDK3 (unknown origin) assessed as remaining activity at 1 uM by Kinome scan method relative to control; method in brief: as §1
[6] = biological target: Cyclin-dependent kinase 7 (Homo sapiens) (UniProt P50613); test: Inhibition of CDK7 (unknown origin) assessed as remaining activity at 1 uM by Kinome scan method relative to control; method in brief: as §1
[7] = biological target: Cyclin-dependent kinase 8 (Homo sapiens) (UniProt P49336); test: Inhibition of CDK8 (unknown origin) assessed as remaining activity at 1 uM by Kinome scan method relative to control; method in brief: as §1
[8] = system: eIF-2-alpha kinase GCN2 (Homo sapiens), Q9P2K8 [S808G]; test: Inhibition of GCN2 S808G mutant kinase domain 2 (unknown origin) assessed as remaining activity at 1 uM by Kinome scan method relative to control
[9] = biological target: Glycogen synthase kinase-3 alpha (Homo sapiens) (UniProt P49840); test: Inhibition of GSK3alpha (unknown origin) assessed as remaining activity at 1 uM by Kinome scan method relative to control
[10] = biological target: Serine/threonine-protein kinase 38 (Homo sapiens) (UniProt Q15208); test: Inhibition of NDR1 (unknown origin) assessed as remaining activity at 1 uM by Kinome scan method relative to control
[11] = biological target: Serine/threonine-protein kinase Nek11 (Homo sapiens) (UniProt Q8NG66); test: Inhibition of NEK11 (unknown origin) assessed as remaining activity at 1 uM by Kinome scan method relative to control
Chain of Serine/threonine-protein kinase Nek11 (Homo sapiens) (Q8NG66 whole entry): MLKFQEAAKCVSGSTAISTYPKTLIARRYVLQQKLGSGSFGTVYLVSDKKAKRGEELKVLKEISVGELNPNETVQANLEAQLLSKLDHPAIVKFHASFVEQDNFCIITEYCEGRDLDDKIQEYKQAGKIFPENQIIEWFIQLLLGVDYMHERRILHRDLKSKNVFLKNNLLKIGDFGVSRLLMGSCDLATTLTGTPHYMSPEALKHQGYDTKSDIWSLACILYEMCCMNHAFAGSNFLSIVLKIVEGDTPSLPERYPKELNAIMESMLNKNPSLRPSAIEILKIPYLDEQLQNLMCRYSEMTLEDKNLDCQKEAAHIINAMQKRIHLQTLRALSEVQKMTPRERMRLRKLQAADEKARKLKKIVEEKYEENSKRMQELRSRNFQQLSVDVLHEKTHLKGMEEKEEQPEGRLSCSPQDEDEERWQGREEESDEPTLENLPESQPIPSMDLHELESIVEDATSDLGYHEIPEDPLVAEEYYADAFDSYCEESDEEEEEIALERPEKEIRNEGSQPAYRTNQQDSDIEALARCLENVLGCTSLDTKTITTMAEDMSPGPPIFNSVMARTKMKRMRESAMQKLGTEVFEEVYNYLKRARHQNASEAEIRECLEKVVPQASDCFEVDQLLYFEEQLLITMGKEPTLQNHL

[12] = biological target: Serine/threonine-protein kinase Nek5 (Homo sapiens) (UniProt Q6P3R8); test: Inhibition of NEK5 (unknown origin) assessed as remaining activity at 1 uM by Kinome scan method relative to control
[13] = biological target: Serine/threonine-protein kinase PAK 5 (Homo sapiens) (UniProt Q9P286); test: Inhibition of PAK7 (unknown origin) assessed as remaining activity at 1 uM by Kinome scan method relative to control
[14] = biological target: Cyclin-dependent kinase 17 (Homo sapiens) (UniProt Q00537); test: Inhibition of PCTK2 (unknown origin) assessed as remaining activity at 1 uM by Kinome scan method relative to control
[15] = biological target: Phosphorylase b kinase gamma catalytic chain, skeletal muscle/heart isoform (Homo sapiens) (UniProt Q16816); test: Inhibition of PHKG1 (unknown origin) assessed as remaining activity at 1 uM by Kinome scan method relative to control
Chain of Phosphorylase b kinase gamma catalytic chain, skeletal muscle/heart isoform (Homo sapiens) (Q16816 whole entry, looked up, canonical isoform): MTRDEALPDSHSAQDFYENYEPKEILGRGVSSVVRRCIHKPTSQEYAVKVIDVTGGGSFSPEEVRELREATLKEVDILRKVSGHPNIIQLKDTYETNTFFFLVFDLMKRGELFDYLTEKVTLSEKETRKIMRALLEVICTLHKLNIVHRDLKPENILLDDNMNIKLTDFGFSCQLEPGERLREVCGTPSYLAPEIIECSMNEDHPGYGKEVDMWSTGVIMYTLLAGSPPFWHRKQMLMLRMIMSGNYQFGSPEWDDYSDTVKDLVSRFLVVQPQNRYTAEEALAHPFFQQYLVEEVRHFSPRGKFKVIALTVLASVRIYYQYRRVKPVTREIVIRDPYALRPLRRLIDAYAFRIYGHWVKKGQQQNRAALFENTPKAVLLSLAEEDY

[16] = system: Phosphatidylinositol 4,5-bisphosphate 3-kinase catalytic subunit alpha isoform (Homo sapiens), P42336 [E545A]; test: Inhibition of PIK3CA E545A mutant (unknown origin) assessed as remaining activity at 1 uM by Kinome scan method relative to control
[17] = biological target: Serine/threonine-protein kinase pim-3 (Homo sapiens) (UniProt Q86V86); test: Inhibition of PIM3 (unknown origin) assessed as remaining activity at 1 uM by Kinome scan method relative to control
[18] = biological target: Protein-tyrosine kinase 2-beta (Homo sapiens) (UniProt Q14289); test: Inhibition of PYK2 (unknown origin) assessed as remaining activity at 1 uM by Kinome scan method relative to control
Chain of Protein-tyrosine kinase 2-beta (Homo sapiens) (Q14289 whole entry, looked up): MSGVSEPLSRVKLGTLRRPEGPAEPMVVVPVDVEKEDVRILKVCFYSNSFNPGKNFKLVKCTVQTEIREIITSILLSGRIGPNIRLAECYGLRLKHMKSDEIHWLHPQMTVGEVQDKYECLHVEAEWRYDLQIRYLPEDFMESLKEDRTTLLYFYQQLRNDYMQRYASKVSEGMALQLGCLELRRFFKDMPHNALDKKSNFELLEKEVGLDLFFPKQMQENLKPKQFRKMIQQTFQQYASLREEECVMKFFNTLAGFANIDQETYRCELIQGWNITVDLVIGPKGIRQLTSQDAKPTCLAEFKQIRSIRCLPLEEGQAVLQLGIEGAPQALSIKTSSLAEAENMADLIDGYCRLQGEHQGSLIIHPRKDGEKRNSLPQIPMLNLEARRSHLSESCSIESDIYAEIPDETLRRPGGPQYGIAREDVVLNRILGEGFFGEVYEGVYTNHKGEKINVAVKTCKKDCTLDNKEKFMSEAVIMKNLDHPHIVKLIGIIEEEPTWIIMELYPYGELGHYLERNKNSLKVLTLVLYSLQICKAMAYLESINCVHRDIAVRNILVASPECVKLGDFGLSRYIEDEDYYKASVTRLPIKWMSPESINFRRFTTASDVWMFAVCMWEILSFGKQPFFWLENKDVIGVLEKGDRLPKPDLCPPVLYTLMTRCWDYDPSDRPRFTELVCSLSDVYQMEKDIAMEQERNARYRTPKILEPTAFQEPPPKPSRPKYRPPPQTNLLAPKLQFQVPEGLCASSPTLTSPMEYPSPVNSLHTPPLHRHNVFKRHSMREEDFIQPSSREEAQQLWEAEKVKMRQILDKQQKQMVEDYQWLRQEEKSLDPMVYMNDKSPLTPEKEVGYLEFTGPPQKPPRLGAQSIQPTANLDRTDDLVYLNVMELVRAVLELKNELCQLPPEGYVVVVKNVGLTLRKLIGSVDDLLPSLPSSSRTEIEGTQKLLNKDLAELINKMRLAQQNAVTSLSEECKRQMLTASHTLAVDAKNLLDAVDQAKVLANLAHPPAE

[19] = system: Proto-oncogene tyrosine-protein kinase receptor Ret (Homo sapiens), P07949 [V804M]; test: Inhibition of RET V804M (unknown origin) assessed as remaining activity at 1 uM by Kinome scan method relative to control
[20] = biological target: Ribosomal protein S6 kinase alpha-2 (Homo sapiens) (UniProt Q15349); test: Inhibition of N-terminal kinase domain RSK3 (unknown origin) assessed as remaining activity at 1 uM by Kinome scan method relative to control
[21] = biological target: Ribosomal protein S6 kinase beta-1 (Homo sapiens) (UniProt P23443); test: Inhibition of S6K1 (unknown origin) assessed as remaining activity at 1 uM by Kinome scan method relative to control
[22] = biological target: SNF-related serine/threonine-protein kinase (Homo sapiens) (UniProt Q9NRH2); test: Inhibition of SNRK (unknown origin) assessed as remaining activity at 1 uM by Kinome scan method relative to control
[23] = biological target: Serine/threonine-protein kinase tousled-like 2 (Homo sapiens) (UniProt Q86UE8); test: Inhibition of TLK2 (unknown origin) assessed as remaining activity at 1 uM by Kinome scan method relative to control
Chain of Serine/threonine-protein kinase tousled-like 2 (Homo sapiens) (Q86UE8 whole entry, looked up): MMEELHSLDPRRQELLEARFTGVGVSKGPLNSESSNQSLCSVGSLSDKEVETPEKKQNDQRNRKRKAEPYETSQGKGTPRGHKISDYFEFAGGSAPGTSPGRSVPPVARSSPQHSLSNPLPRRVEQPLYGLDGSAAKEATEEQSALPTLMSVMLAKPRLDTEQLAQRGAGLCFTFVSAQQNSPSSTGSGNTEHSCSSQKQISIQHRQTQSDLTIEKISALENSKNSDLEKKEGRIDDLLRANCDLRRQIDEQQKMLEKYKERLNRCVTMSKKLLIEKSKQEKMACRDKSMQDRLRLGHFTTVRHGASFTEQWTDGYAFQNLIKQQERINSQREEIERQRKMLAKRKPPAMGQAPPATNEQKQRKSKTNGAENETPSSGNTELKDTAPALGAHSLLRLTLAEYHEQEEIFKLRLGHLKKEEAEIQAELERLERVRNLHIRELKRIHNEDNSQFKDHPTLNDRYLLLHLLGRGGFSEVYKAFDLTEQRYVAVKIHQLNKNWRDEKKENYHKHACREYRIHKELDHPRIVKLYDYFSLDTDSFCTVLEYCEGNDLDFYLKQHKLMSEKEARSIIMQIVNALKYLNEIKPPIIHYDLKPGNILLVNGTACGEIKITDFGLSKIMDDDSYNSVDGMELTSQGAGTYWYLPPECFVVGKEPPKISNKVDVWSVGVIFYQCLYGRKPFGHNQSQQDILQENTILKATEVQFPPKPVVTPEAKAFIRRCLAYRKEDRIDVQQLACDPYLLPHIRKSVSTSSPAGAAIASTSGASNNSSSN

[24] = biological target: Transient receptor potential cation channel subfamily M member 6 (Homo sapiens) (UniProt Q9BX84); test: Inhibition of TRPM6 (unknown origin) assessed as remaining activity at 1 uM by Kinome scan method relative to control
[25] = biological target: Serine/threonine-protein kinase 25 (Homo sapiens) (UniProt O00506); test: Inhibition of YSK1 (unknown origin) assessed as remaining activity at 1 uM by Kinome scan method relative to control
[26] = biological target: Mitogen-activated protein kinase kinase kinase 19 (Homo sapiens) (UniProt Q56UN5); test: Inhibition of YSK4 (unknown origin) assessed as remaining activity at 1 uM by Kinome scan method relative to control
Chain of Mitogen-activated protein kinase kinase kinase 19 (Homo sapiens) (Q56UN5 whole entry): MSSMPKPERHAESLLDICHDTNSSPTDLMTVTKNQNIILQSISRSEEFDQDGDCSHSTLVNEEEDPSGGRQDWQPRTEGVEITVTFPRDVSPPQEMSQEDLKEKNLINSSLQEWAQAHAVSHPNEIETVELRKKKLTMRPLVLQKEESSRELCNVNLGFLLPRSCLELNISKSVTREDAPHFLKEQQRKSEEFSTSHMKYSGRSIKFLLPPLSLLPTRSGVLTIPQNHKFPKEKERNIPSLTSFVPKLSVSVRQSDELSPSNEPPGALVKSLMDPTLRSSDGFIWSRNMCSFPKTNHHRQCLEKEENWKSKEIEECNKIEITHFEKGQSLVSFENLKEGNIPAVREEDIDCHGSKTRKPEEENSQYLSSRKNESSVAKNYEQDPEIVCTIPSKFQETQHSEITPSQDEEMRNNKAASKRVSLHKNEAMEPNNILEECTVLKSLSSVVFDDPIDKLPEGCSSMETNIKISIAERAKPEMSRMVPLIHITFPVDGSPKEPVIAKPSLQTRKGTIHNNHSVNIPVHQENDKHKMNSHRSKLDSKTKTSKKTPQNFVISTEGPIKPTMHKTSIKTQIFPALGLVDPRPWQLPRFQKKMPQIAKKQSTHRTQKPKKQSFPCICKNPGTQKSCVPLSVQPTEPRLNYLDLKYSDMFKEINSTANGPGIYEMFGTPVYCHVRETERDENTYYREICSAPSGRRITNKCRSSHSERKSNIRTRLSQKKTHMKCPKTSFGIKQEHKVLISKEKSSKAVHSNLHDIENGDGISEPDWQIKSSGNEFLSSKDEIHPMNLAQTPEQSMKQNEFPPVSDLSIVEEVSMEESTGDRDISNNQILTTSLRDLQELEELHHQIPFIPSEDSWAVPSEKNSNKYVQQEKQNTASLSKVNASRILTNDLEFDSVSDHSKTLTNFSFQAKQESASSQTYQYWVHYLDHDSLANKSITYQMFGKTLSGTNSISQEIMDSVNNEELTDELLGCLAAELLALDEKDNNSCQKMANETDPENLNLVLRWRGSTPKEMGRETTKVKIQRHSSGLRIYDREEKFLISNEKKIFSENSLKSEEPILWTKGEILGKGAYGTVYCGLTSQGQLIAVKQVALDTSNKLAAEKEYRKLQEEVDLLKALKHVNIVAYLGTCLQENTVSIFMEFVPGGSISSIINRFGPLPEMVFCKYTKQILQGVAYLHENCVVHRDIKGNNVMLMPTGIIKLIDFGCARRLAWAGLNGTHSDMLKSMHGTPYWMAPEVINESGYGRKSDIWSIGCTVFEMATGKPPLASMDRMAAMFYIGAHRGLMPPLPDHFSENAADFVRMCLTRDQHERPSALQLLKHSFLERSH

Mus musculus [27] = test: Protection against APAP induced liver injury in mouse assessed as continual expansion of centrilobular necrotic lesions at 1 mg/kg, ip administered at 2.5 hrs by H&E staining; format: functional, organism-based
Mus musculus [28] = test: Anti-colitis activity against DSS-induced mouse assessed as high number in nuclear YAP-positive cells at 1 mg/kg, ip administrated daily for 8 days by IHC staining; format: functional, organism-based; conditions: Colon, time 8.0 day
Method in brief: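 Wild-type mice received oral DSS for 7 days with vehicle or 1 mg/kg daily. Colon sections were stained by IHC for YAP, BrdU and Ki67, and positive cells were quantified per animal. Means ± SD, n = 10, Student's t test.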

`CN1C(=O)c2sccc2N(C)c2nc(Nc3ccc(S(N)(=O)=O)cc3)ncc21` showed an Activity [1] of 6.8%, an Activity [2] of 48% and an Activity [3] of 85%. For the same compound, the Activity [4] was 97%, the Activity [5] was 100% and the Activity [6] was 60%. The Activity [7] was 94%, the Activity [8] was 100% and the Activity [9] was 100%. It also gave an Activity [10] of 62%, an Activity [11] of 100% and an Activity [12] of 97%. It also gave an Activity [13] of 85%, an Activity [14] of 86% and an Activity [15] of 100%. The Activity [16] was 81%, the Activity [17] was 100% and the Activity [18] was 98%. The Activity [19] was 92%, the Activity [20] was 97% and the Activity [21] was 100%. The Activity [22] was 100%, the Activity [23] was 100% and the Activity [24] was 94%. The Activity [25] was 94%, the Activity [26] was 42% and the Activity (Mus musculus [27]) was “Active”. The Activity (Mus musculus [28]) was “Active”.
